The record followed here is ChEMBL document CHEMBL4038291, “Discovery of novel benzothienoazepine derivatives as potent inhibitors of respiratory syncytial virus” (Bioorg Med Chem Lett, 2017).

Each structure is given as a SMILES string. Where only a bound is given, the exact number is not on record here.

A short description of the first data set: Inhibition of RSV A2 RNA-directed RNA polymerase L infected in human Hep2 cells assessed as reduction in virus-induced cytopathic effect measured after 5 days by resazurin dye based fluorescence assay. In kind it is cell-based. Conditions: human respiratory syncytial virus, HEp-2, 120 h. Put shortly:
(§1)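 Read-out is cytopathic effect of RSV infection in HEp-2 cells. IC50 is the concentration reducing CPE by 50%. Values averaged from 2 experiments.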
Take `O=C(Nc1ccc(C(=O)N2CCc3cc(-c4nc5cc(C(F)(F)F)ccc5[nH]4)sc3-c3ccccc32)cc1)c1cccnc1N1CC2(CCOCC2)C1`: the IC50 was 3.1 nM.

Regarding `O=C(Nc1ccc(C(=O)N2CCc3cc(-c4nc5c(F)cccc5[nH]4)sc3-c3ccccc32)cc1)c1cccnc1N1CC2(CCOCC2)C1`, the IC50 amounted to 1.6 nM.

As to `Cc1cnc(N2CC3(CCOCC3)C2)c(C(=O)Nc2ccc(C(=O)N3CCc4cc(-c5cn6ccccc6n5)sc4-c4ccccc43)cc2)c1`, the IC50 turned out to be 1.8 nM.

Consider `O=C(Nc1ccc(C(=O)N2CCc3cc(-c4nc5ccccc5o4)sc3-c3ccccc32)cc1)c1cccnc1N1CC2(CCOCC2)C1`, for which the IC50 is 56 nM.

On to `O=C(NC1CC1)c1cc2c(s1)-c1ccccc1N(C(=O)c1ccc(NC(=O)c3cccnc3N3CC4(CCOCC4)C3)cc1)CC2`, for which the IC50 was 2.2 nM.

Turning to `O=C(Nc1ccc(C(=O)N2CCc3cc(-c4cc5ccccc5[nH]4)sc3-c3ccccc32)cc1)c1cccnc1N1CC2(CCOCC2)C1`, the IC50 stood at 1.5 nM.

On to `Cc1cnc(N2CC3(CCOCC3)C2)c(C(=O)Nc2ccc(C(=O)N3CCc4cc(-c5ncc(C)[nH]5)sc4-c4ccccc43)cc2)c1`, for which the IC50 was found to be 0.7 nM.

`O=C(Nc1ccc(C(=O)N2CCc3cc(-c4nc5cncnc5[nH]4)sc3-c3ccccc32)cc1)c1cccnc1N1CC2(CCOCC2)C1`: the IC50 came to 13.1 nM.

For the compound `Cc1cnc(N2CC3(CCOCC3)C2)c(C(=O)Nc2ccc(C(=O)N3CCc4cc(-c5nc6ccccc6[nH]5)sc4-c4ccccc43)cc2)c1`, the IC50 came out at 0.5 nM.

Regarding `O=C(Nc1ccc(C(=O)N2CCc3cc(-c4nc5ccccc5[nH]4)sc3-c3ccccc32)cc1)c1ccc(C(F)(F)F)nc1N1CC2(CCOCC2)C1`, the IC50 was determined as 7.3 nM.

Turning to `O=C(Nc1ccc(C(=O)N2CCc3cc(-c4nc5cnccc5[nH]4)sc3-c3ccccc32)cc1)c1cccnc1N1CC2(CCOCC2)C1`, the IC50 was found to be 7.6 nM.

Regarding `N#Cc1cccc2[nH]c(-c3cc4c(s3)-c3ccccc3N(C(=O)c3ccc(NC(=O)c5cccnc5N5CC6(CCOCC6)C5)cc3)CC4)nc12`, the 50% inhibitory concentration (IC50) amounted to 0.6 nM.

`O=C(Nc1ccc(C(=O)N2CCc3cc(-c4nc5cc(Cl)ccc5[nH]4)sc3-c3ccccc32)cc1)c1cccnc1N1CC2(CCOCC2)C1`: the IC50 was 1.6 nM.

The nature of a further data set: Inhibition of Respiratory syncytial virus B WST RNA-directed RNA polymerase L infected in human Hep2 cells assessed as reduction in virus-induced cytopathic effect measured after 6 days by resazurin dye based fluorescence assay. In kind it is cell-based. Conditions: HEp-2, 144 h. Put shortly: as §1
For `O=C(Nc1ccc(C(=O)N2CCc3cc(-c4nc5cc(C(F)(F)F)ccc5[nH]4)sc3-c3ccccc32)cc1)c1cccnc1N1CC2(CCOCC2)C1`, the IC50 is over 1360 nM.

Turning to `O=C(Nc1ccc(C(=O)N2CCc3cc(-c4nc5c(F)cccc5[nH]4)sc3-c3ccccc32)cc1)c1cccnc1N1CC2(CCOCC2)C1`, the IC50 came out at 90.9 nM.

With `Cc1cnc(N2CC3(CCOCC3)C2)c(C(=O)Nc2ccc(C(=O)N3CCc4cc(-c5cn6ccccc6n5)sc4-c4ccccc43)cc2)c1`, the IC50 was found to be 14.4 nM.

As for `O=C(Nc1ccc(C(=O)N2CCc3cc(-c4nc5ccccc5o4)sc3-c3ccccc32)cc1)c1cccnc1N1CC2(CCOCC2)C1`, the IC50 was over 1500 nM.

As for `O=C(NC1CC1)c1cc2c(s1)-c1ccccc1N(C(=O)c1ccc(NC(=O)c3cccnc3N3CC4(CCOCC4)C3)cc1)CC2`, the IC50 was 286 nM.

For the compound `O=C(Nc1ccc(C(=O)N2CCc3cc(-c4cc5ccccc5[nH]4)sc3-c3ccccc32)cc1)c1cccnc1N1CC2(CCOCC2)C1`, the IC50 was determined as 1020 nM.

Consider `Cc1cnc(N2CC3(CCOCC3)C2)c(C(=O)Nc2ccc(C(=O)N3CCc4cc(-c5ncc(C)[nH]5)sc4-c4ccccc43)cc2)c1`, for which the IC50 stood at 3.3 nM.

Regarding `O=C(Nc1ccc(C(=O)N2CCc3cc(-c4nc5cncnc5[nH]4)sc3-c3ccccc32)cc1)c1cccnc1N1CC2(CCOCC2)C1`, the half-inhibitory concentration (IC50) is over 1500 nM.

For `Cc1cnc(N2CC3(CCOCC3)C2)c(C(=O)Nc2ccc(C(=O)N3CCc4cc(-c5nc6ccccc6[nH]5)sc4-c4ccccc43)cc2)c1`, the IC50 worked out at 5.2 nM.

On to `O=C(Nc1ccc(C(=O)N2CCc3cc(-c4nc5ccccc5[nH]4)sc3-c3ccccc32)cc1)c1ccc(C(F)(F)F)nc1N1CC2(CCOCC2)C1`, for which the IC50 was over 1360 nM.

As to `O=C(Nc1ccc(C(=O)N2CCc3cc(-c4nc5cnccc5[nH]4)sc3-c3ccccc32)cc1)c1cccnc1N1CC2(CCOCC2)C1`, the IC50 is 844 nM.

With `N#Cc1cccc2[nH]c(-c3cc4c(s3)-c3ccccc3N(C(=O)c3ccc(NC(=O)c5cccnc5N5CC6(CCOCC6)C5)cc3)CC4)nc12`, the IC50 was 69 nM.

Take `O=C(Nc1ccc(C(=O)N2CCc3cc(-c4nc5cc(Cl)ccc5[nH]4)sc3-c3ccccc32)cc1)c1cccnc1N1CC2(CCOCC2)C1`: the IC50 was 161 nM.

The next data set in a line: Cytotoxicity against human Hep2 cells. To be noted: HEp-2 cells. In kind it is cell-based.
In the case of `O=C(Nc1ccc(C(=O)N2CCc3cc(-c4nc5cc(C(F)(F)F)ccc5[nH]4)sc3-c3ccccc32)cc1)c1cccnc1N1CC2(CCOCC2)C1`, the CC50 is over 13600 nM.

`O=C(Nc1ccc(C(=O)N2CCc3cc(-c4nc5c(F)cccc5[nH]4)sc3-c3ccccc32)cc1)c1cccnc1N1CC2(CCOCC2)C1` had a CC50 of over 14600 nM.

The compound `Cc1cnc(N2CC3(CCOCC3)C2)c(C(=O)Nc2ccc(C(=O)N3CCc4cc(-c5cn6ccccc6n5)sc4-c4ccccc43)cc2)c1` showed a CC50 of over 14600 nM.

`O=C(Nc1ccc(C(=O)N2CCc3cc(-c4nc5ccccc5o4)sc3-c3ccccc32)cc1)c1cccnc1N1CC2(CCOCC2)C1` returned a CC50 of over 14900 nM.

`O=C(NC1CC1)c1cc2c(s1)-c1ccccc1N(C(=O)c1ccc(NC(=O)c3cccnc3N3CC4(CCOCC4)C3)cc1)CC2` returned a CC50 of 6410 nM.

With `O=C(Nc1ccc(C(=O)N2CCc3cc(-c4cc5ccccc5[nH]4)sc3-c3ccccc32)cc1)c1cccnc1N1CC2(CCOCC2)C1`, the CC50 was over 15000 nM.

Take `Cc1cnc(N2CC3(CCOCC3)C2)c(C(=O)Nc2ccc(C(=O)N3CCc4cc(-c5ncc(C)[nH]5)sc4-c4ccccc43)cc2)c1`: the CC50 is over 15500 nM.

Turning to `O=C(Nc1ccc(C(=O)N2CCc3cc(-c4nc5cncnc5[nH]4)sc3-c3ccccc32)cc1)c1cccnc1N1CC2(CCOCC2)C1`, the CC50 is over 14900 nM.

Regarding `Cc1cnc(N2CC3(CCOCC3)C2)c(C(=O)Nc2ccc(C(=O)N3CCc4cc(-c5nc6ccccc6[nH]5)sc4-c4ccccc43)cc2)c1`, the CC50 is over 14600 nM.

The compound `O=C(Nc1ccc(C(=O)N2CCc3cc(-c4nc5ccccc5[nH]4)sc3-c3ccccc32)cc1)c1ccc(C(F)(F)F)nc1N1CC2(CCOCC2)C1` yielded a CC50 of over 13600 nM.

The compound `O=C(Nc1ccc(C(=O)N2CCc3cc(-c4nc5cnccc5[nH]4)sc3-c3ccccc32)cc1)c1cccnc1N1CC2(CCOCC2)C1` returned a CC50 of over 14900 nM.

As for `N#Cc1cccc2[nH]c(-c3cc4c(s3)-c3ccccc3N(C(=O)c3ccc(NC(=O)c5cccnc5N5CC6(CCOCC6)C5)cc3)CC4)nc12`, the CC50 was over 14400 nM.

Take `O=C(Nc1ccc(C(=O)N2CCc3cc(-c4nc5cc(Cl)ccc5[nH]4)sc3-c3ccccc32)cc1)c1cccnc1N1CC2(CCOCC2)C1`: the CC50 is over 14200 nM.

A word on the IC50: it is the concentration at which inhibition is half-maximal. Usually CC50 stands for the concentration giving 50% cytotoxicity. A high value points to lower toxicity to the cells.
